Data published in ChEMBL document CHEMBL5532647, “Design, synthesis, ADME and biological evaluation of benzylpiperidine and benzylpiperazine derivatives as novel reversible monoacylglycerol lipase (MAGL) inhibitors” (Eur J Med Chem, 2024).
In brackets after ≈: the same amount, converted by molar mass. Activity calls are given as the source filed them. The rule behind the calls is not given here.

How the values were obtained:
[1] = biological target: T1, Monoglyceride lipase (Homo sapiens, UniProt Q99685); assay: Inhibition of human recombinant MAGL using 4-nitrophenylacetate as substrate incubated for 30 mins by microplate reader analysis
T1 sequence (Q99685 whole entry): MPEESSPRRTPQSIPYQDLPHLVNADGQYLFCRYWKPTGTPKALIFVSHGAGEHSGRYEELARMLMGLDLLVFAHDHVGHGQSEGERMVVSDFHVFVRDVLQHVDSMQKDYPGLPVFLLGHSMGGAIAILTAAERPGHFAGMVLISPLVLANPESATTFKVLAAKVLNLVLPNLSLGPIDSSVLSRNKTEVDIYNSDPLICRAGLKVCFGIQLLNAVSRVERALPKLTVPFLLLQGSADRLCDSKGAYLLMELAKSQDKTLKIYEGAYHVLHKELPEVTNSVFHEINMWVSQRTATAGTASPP

[2] = biological target: T2, Monoglyceride lipase (Mus musculus) (UniProt O35678); assay: Displacement of TAMRA-FP from mouse brain MAGL at 1 uM incubated with compound for 5 mins followed by ABPP assay; assay type: tissue-based
T2 sequence (whole entry): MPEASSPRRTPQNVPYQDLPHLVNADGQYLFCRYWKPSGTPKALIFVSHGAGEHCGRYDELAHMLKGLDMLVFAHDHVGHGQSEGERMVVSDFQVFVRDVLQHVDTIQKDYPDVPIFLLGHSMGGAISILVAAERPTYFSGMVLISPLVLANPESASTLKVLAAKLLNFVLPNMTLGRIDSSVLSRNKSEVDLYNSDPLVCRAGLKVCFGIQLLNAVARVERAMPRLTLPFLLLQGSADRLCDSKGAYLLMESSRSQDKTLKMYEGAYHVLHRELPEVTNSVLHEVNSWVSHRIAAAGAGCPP

[3] = biological target: T3, Monoacylglycerol lipase ABHD6 (Mus musculus) (UniProt Q8R2Y0); assay: Displacement of TAMRA-FP from mouse brain ABHD6 at 10 uM incubated with compound for 5 mins followed by ABPP assay; assay type: tissue-based
T3 sequence (whole entry): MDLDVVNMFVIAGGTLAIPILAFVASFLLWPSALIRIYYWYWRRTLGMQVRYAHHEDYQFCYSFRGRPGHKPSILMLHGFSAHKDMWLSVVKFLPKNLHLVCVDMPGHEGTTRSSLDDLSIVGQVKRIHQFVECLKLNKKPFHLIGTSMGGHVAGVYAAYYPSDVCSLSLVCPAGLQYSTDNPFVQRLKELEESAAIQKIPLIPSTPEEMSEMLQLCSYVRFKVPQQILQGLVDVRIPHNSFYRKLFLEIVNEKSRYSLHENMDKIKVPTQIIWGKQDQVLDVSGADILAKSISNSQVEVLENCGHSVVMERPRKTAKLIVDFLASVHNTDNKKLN
Summary of the method: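 Mouse brain membranes (2 mg/mL final, in PBS) preincubated 25 min at 25 °C with test compound (10 μM final) or DMSO vehicle. Controls: JZL-184, URB597 4 μM, WWL70 10 μM, THL, MAFP 5 μM. TAMRA-FP 125 nM final added for 5 min at 25 °C. Reaction stopped with Laemmli buffer, 3 min at 25 °C then 10 min at 90 °C. Separation by 10% SDS-PAGE, fluorescence scanning, three independent experiments.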

[4] = Thermodynamic aqueous solubility of the compound by LC-MS/MS analysis; assay type: physicochemical; conditions: read-out: Therm_solubility
Summary of the method: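 Solid compound (1 mg) shaken overnight in 1 mL distilled water at room temperature. Suspension passed through a 0.45 μm nylon filter. Dissolved compound quantified in triplicate by UV/LC-MS or LC-MS/MS against a calibration curve of compound in methanol.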

[5] = Apparent permeability of the compound by PAMPA method; assay type: ADME
Summary of the method: (§1)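 Donor solution made from 1 mM DMSO stock diluted in 25 mM phosphate buffer pH 7.4 to 500 μM final. Filter coated with 1% (w/v) phosphatidylcholine in dodecane. Acceptor was 1:1 v/v DMSO/phosphate buffer. Sandwich incubated 5 h at room temperature. Compound in donor and acceptor wells quantified by UV/LC-MS.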

[6] = Permeability of the compound assessed as membrane retention rate by PAMPA method; assay type: ADME; summary of the method: as §1
[7] = Metabolic stability in human liver microsome in presence of NADPH-regenerating system by UV/LC-MS analysis; assay type: ADME; conditions: microsomes
Summary of the method: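 Compound incubated 1 h at 37 °C with human liver microsomes (0.2 mg/mL) and an NADPH-regenerating system (NADPH 0.2 mM, NADP+ 1 mM, glucose-6-phosphate 4 mM, G6PDH 4 unit/mL, MgCl2 48 mM) in 25 mM phosphate buffer pH 7.4. Quenched with acetonitrile, then centrifuged. Parent and metabolites measured by UV/LC-MS. Percent unmetabolized obtained against reference solutions; three independent experiments.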

[8] = Stability in human plasma measured after 24 hrs by UV/LC-MS analysis; assay type: ADME, cell-free; conditions: read-out: Stability
Summary of the method: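 Compound (2 mM) incubated at 37 °C in pooled human plasma (55.7 mg protein/mL) with HEPES 25 mM, NaCl 140 mM, pH 7.4. Samples taken at 0–24 h and precipitated with cold acetonitrile. After centrifugation, supernatant analysed by UV/LC-MS. Three independent experiments.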

| Compound | IC50 [1] [nM] | also measured |
| --- | --- | --- |
| COc1ccc(Sc2cc(C(F)(F)F)ccn2)cc1CC1CCN(C(=O)c2cccc(O)c2)CC1 | 49.1 | – |
| O=C(c1cccc(O)c1)N1CCC(Cc2cccc(Sc3ncccc3C(F)(F)F)c2)CC1 | 7.1 | – |
| O=C(Oc1ccc([N+](=O)[O-])cc1)N1CCC(C(O)(c2ccc3c(c2)OCO3)c2ccc3c(c2)OCO3)CC1 | – | Activity [2]: Active |
| O=C(c1cccc(O)c1)N1CCC(Cc2cc(Sc3cc(C(F)(F)F)ccn3)ccc2F)CC1 | 22.5 | – |
| O=C(Nc1ccc(C(=O)N2CCC(Cc3cccc(Sc4cc(C(F)(F)F)ccn4)c3)CC2)cc1O)c1ccccc1 | > 1000 | – |
| CN(Cc1cccc(-c2ccncc2)c1)C(=O)Oc1ccc(-c2ccc(C(N)=O)cc2)cc1 | – | Activity [3]: Active |
| O=C(c1cc(O)cc(Sc2ccccc2)c1)N1CCC(Cc2cccc(Sc3cc(C(F)(F)F)ccn3)c2)CC1 | 44.8 | – |
| O=C(c1cc(O)ccc1Sc1ccccc1)N1CCC(Cc2cccc(Sc3cc(C(F)(F)F)ccn3)c2)CC1 | 32.3 | – |
| O=C(c1cccc(O)c1)N1CCC(Cc2cccc(Sc3ccc(C(F)(F)F)cn3)c2)CC1 | 40.4 | – |
| O=C(Nc1ccc(O)cc1C(=O)N1CCC(Cc2cccc(Sc3cc(C(F)(F)F)ccn3)c2)CC1)c1ccccc1 | 112 | – |
| O=C(c1ccc(Sc2cccc(C(F)(F)F)c2)cc1)C1CCN(C(=O)c2cc(O)ccc2F)CC1 | – | solubility thermodynamic [4]: 0.129 ng/mL (≈ 0.256 nM); Papp [5]: 1.83 ×10⁻⁶ cm/s; R% [6]: 47%; Stability [7]: 90.71%; remaining at 24 h [8]: > 99% |
| O=C(Nc1cc(O)cc(C(=O)N2CCC(Cc3cccc(Sc4cc(C(F)(F)F)ccn4)c3)CC2)c1)c1ccccc1 | 149 | – |
| O=C(c1ccc(Sc2ccccc2)c(O)c1)N1CCC(Cc2cccc(Sc3cc(C(F)(F)F)ccn3)c2)CC1 | 242 | – |
| O=C(c1cccc(O)c1)N1CCC(Cc2cc(Sc3cc(C(F)(F)F)ccn3)ccc2O)CC1 | 20.8 | – |
| O=C(c1cccc(O)c1)N1CCC(Cc2ccc(O)c(Sc3cc(C(F)(F)F)ccn3)c2)CC1 | 61.2 | – |
| COc1ccc(CC2CCN(C(=O)c3cccc(O)c3)CC2)cc1Sc1cc(C(F)(F)F)ccn1 | 14.4 | – |
| O=C(c1cccc(O)c1)N1CCC(Cc2cccc(Sc3cccc(C(F)(F)F)n3)c2)CC1 | 13.2 | – |
